Measurements taken from ChEMBL document CHEMBL4393708, “Pyridinylimidazoles as dual glycogen synthase kinase 3β/p38α mitogen-activated protein kinase inhibitors” (Eur J Med Chem, 2019).
Values after ≈ are worked out from the molar mass of the structure shown.

Key:
[1] = Drug metabolism in RjOrl:Swiss CD-1 mouse at 10 mg/kg, iv administered as single dose measured after 2 hrs by LC-MS relative to control; type: ADME, organism-based; conditions: in vivo
Method in brief: (§1)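 Adult male RjOrl:Swiss CD-1 mice got one intravenous dose of 10 mg/kg. Plasma was sampled at 10, 30 and 120 min. After the last sample the mice were sacrificed and brains dissected. Blood and brain samples were prepared and analysed by LC-MS for parent and sulfoxide metabolite; brain levels reported as ng/g.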

[2] = target: T1, Glycogen synthase kinase-3 beta (Homo sapiens, UniProt P49841); assay: Competitive inhibition of human recombinant full length GSK3beta using YRRAAVPPSPSLSRHSSPHQ(pS)EDEEE as substrate preincubated with enzyme for 10 mins followed by substrate and 100 uM ATP addition measured after 60 mins by ADP-Glo luminescence assay
Method in brief: (§2)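 Recombinant human GSK3β at 0.58 ng/µL with 0.2 µg/µL substrate G50-58; ATP at 25 µM, 100 µM or 500 µM, each as its line states. Compounds in serial dilutions were preincubated with kinase for 10 min at rt. Substrate/ATP was then added and the reaction ran 60 min at rt. ADP-Glo reagent 60 min, detection reagent 30 min, then luminescence read (500 ms integration).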

CYP2D6 = CYP2D6 (Homo sapiens, UniProt P10635); assay: Inhibition of human recombinant CYP2D6 expressed in baculovirus infected insect cells using EOMCC as substrate at 10 uM in presence of NADPH by fluorimetric analysis relative to control; type: ADME; conditions: probe EOMCC
CYP1A2 = CYP1A2 (Homo sapiens, UniProt P05177); assay: Inhibition of human recombinant CYP1A2 expressed in baculovirus infected insect cells using 3-cyano-7-ethoxycoumarin as substrate at 10 uM in presence of NADPH by fluorimetric analysis relative to control; type: ADME; conditions: probe 3-cyano-7-ethoxycoumarin
CYP3A4 = CYP3A4 (Homo sapiens, UniProt P08684); assay: Inhibition of human recombinant CYP3A4 expressed in baculovirus infected insect cells using BOMR as substrate at 10 uM in presence of NADPH by fluorimetric analysis relative to control; type: ADME; conditions: probe BOMR
hERG (KCNH2) = hERG (KCNH2) (Homo sapiens, UniProt Q12809); assay: Inhibition of tracer Red binding to human ERG expressed in membranes at 10 uM after 4 hrs by fluorescence polarization assay relative to control; conditions: membranes expressing human ERG, probe tracer Red
Blood = assay: Inhibition of LPS-induced TNFalpha production in human whole blood preincubated with compound for 15 mins followed by LPS addition measured after 2.5 hrs by ELISA; type: functional, tissue-based
[3] = Drug metabolism in human liver microsomes assessed as N-(4-(4-(4-Fluorophenyl)-2-(methylsulfinyl)-1H-imidazol-5-yl)pyridin-2-yl)cyclopropanecarboxamide metabolite formation by measuring half life by LC-MS analysis; type: ADME, Microsome
Method in brief: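 Incubation with human liver microsomes for up to 4 h. Remaining parent and sulfoxide metabolite formation were followed over time, giving a half-life for the oxidation.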

[4] = Metabolic stability in human liver microsomes assessed as parent compound remaining after 120 mins by LC-MS analysis relative to control; type: ADME, Microsome; conditions: read-out: Stability
[5] = Metabolic stability in human liver microsomes assessed as parent compound remaining after 240 mins by LC-MS analysis relative to control; type: ADME, Microsome; conditions: read-out: Stability
[6] = target: Mitogen-activated protein kinase 14 (Homo sapiens, UniProt Q16539); assay: Inhibition of p38alpha MAPK (unknown origin) using ATF-2 as substrate after 1 hr by ELISA
[7] = target: Glycogen synthase kinase-3 alpha (Homo sapiens, UniProt P49840); assay: Inhibition of human recombinant full length GSK3alpha using YRRAAVPPSPSLSRHSSPHQ(pS)EDEEE as substrate preincubated with enzyme for 10 mins followed by substrate and 25 uM ATP addition measured after 60 mins by ADP-Glo luminescence assay
Method in brief: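 Recombinant human GSK3α at 0.50 ng/µL, 25 µM ATP, 0.2 µg/µL substrate G50-58, serial compound dilutions. Kinase was preincubated with compound 10 min at rt, then run 60 min at rt after substrate/ATP addition. ADP-Glo reagent 60 min, detection reagent 30 min, luminescence read. Uninhibited-kinase and ATP/substrate-only controls were included.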

CYP2C9 = CYP2C9 (Homo sapiens, UniProt P11712); assay: Inhibition of human recombinant CYP2C9 expressed in baculovirus infected insect cells using OOMR as substrate at 10 uM in presence of NADPH by fluorimetric analysis relative to control; type: ADME; conditions: probe OOMR
[8] = Metabolic stability in human liver microsomes assessed as parent compound remaining after 20 mins by LC-MS analysis relative to control; type: ADME, Microsome; conditions: read-out: Stability
[9] = target: T1, Glycogen synthase kinase-3 beta; assay: Competitive inhibition of human recombinant full length GSK3beta using YRRAAVPPSPSLSRHSSPHQ(pS)EDEEE as substrate preincubated with enzyme for 10 mins followed by substrate and 500 uM ATP addition measured after 60 mins by ADP-Glo luminescence assay; method in brief: as §2
[10] = target: T1, Glycogen synthase kinase-3 beta; assay: Competitive inhibition of human recombinant full length GSK3beta using YRRAAVPPSPSLSRHSSPHQ(pS)EDEEE as substrate preincubated with enzyme for 10 mins followed by substrate and 25 uM ATP addition measured after 60 mins by ADP-Glo luminescence assay
Method in brief: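 Compounds in serial dilutions were preincubated with kinase for 10 min at rt. Substrate/ATP was then added and the reaction ran 60 min at rt. ADP-Glo reagent 60 min, detection reagent 30 min, then luminescence read (500 ms integration).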

[11] = Metabolic stability in human liver microsomes assessed as parent compound remaining after 60 mins by LC-MS analysis relative to control; type: ADME, Microsome; conditions: read-out: Stability
[12] = Metabolic stability in human liver microsomes assessed as parent compound remaining after 10 mins by LC-MS analysis relative to control; type: ADME, Microsome; conditions: read-out: Stability
[13] = Metabolic stability in human liver microsomes assessed as parent compound remaining after 30 mins by LC-MS analysis relative to control; type: ADME, Microsome; conditions: read-out: Stability
[14] = Solubility of the compound in PBS buffer at pH 7.8 after 1 hr by HPLC analysis; type: physicochemical
[15] = Metabolic stability in human liver microsomes assessed as parent compound remaining after 180 mins by LC-MS analysis relative to control; type: ADME, Microsome; conditions: read-out: Stability
[16] = Drug metabolism in RjOrl:Swiss CD-1 mouse assessed as ratio of compound to N-(4-(4-(4-Fluorophenyl)-2-(methylsulfinyl)-1H-imidazol-5-yl)pyridin-2-yl)cyclopropanecarboxamide metabolite level at 10 mg/kg, iv administered as single dose measured after 10 mins by LC-MS analysis; type: ADME, organism-based; conditions: in vivo; method in brief: as §1
Cytochrome P450 2C19 = Cytochrome P450 2C19 (Homo sapiens, UniProt P33261); assay: Inhibition of human recombinant CYP2C19 expressed in baculovirus infected insect cells using EOMCC as substrate in presence of NADPH by fluorimetric analysis relative to control; type: ADME; conditions: recombinant enzyme
Cytochrome P450 2C19, sequence (P33261 whole entry): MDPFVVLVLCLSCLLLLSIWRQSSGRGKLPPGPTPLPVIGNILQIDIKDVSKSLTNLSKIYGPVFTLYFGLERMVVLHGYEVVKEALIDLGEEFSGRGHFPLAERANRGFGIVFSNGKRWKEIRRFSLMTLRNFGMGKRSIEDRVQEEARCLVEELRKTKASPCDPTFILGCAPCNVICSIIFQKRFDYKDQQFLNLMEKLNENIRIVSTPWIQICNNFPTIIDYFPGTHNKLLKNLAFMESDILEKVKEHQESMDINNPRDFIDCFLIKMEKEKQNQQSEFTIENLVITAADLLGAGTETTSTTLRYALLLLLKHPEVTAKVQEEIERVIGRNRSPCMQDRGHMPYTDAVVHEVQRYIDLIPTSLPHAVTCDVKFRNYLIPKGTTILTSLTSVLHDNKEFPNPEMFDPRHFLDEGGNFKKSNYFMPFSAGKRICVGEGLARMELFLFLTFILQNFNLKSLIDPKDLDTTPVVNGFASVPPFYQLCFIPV

T1 sequence (P49841 whole entry): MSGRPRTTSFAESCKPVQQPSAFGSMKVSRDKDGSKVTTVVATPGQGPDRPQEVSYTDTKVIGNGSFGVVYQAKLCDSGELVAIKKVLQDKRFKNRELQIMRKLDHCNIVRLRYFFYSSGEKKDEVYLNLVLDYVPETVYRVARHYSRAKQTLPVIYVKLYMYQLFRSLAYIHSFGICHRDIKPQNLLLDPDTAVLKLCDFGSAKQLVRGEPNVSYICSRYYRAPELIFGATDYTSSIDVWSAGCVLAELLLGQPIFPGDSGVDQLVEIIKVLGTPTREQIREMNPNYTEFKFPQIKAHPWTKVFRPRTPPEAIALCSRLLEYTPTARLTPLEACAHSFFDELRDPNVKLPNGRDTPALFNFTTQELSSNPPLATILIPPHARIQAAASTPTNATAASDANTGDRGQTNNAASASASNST
CYP3A4, sequence (P08684 whole entry): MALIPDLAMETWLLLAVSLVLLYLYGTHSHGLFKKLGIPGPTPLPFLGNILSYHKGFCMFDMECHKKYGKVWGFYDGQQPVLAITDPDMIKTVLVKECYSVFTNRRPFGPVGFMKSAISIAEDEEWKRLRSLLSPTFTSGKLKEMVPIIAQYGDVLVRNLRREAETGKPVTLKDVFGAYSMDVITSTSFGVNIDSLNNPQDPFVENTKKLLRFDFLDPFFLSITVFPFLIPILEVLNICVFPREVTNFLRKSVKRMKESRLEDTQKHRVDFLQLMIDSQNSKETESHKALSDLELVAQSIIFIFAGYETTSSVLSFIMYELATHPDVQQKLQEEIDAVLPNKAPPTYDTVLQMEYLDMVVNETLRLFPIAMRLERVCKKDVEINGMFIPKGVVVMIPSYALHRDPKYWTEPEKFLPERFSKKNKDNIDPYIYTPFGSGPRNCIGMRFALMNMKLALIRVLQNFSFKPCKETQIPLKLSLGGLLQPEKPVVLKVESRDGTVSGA
Glycogen synthase kinase-3 alpha, sequence (P49840 whole entry): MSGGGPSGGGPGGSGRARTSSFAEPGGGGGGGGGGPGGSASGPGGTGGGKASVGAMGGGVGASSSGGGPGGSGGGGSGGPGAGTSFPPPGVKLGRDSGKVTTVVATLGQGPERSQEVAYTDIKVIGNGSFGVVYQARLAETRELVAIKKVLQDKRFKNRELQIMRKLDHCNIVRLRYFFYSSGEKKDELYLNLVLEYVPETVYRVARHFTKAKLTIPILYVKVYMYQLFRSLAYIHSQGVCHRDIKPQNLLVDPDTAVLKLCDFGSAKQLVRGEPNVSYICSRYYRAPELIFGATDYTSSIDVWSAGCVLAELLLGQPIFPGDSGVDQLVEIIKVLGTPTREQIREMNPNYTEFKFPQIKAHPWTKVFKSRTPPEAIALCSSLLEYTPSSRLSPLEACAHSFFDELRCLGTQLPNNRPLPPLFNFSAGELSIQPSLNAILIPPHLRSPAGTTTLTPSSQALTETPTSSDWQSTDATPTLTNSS
Mitogen-activated protein kinase 14, sequence (Q16539 whole entry): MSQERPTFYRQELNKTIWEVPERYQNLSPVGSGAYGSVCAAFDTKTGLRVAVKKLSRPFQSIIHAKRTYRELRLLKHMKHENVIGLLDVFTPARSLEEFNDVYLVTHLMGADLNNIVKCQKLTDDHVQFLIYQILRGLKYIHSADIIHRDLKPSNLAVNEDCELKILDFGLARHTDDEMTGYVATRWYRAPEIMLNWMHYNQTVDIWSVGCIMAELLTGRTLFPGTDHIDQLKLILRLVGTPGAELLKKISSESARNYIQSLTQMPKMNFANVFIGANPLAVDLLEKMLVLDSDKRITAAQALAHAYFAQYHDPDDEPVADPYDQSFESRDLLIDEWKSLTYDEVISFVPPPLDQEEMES
CYP2C9, sequence (P11712 whole entry): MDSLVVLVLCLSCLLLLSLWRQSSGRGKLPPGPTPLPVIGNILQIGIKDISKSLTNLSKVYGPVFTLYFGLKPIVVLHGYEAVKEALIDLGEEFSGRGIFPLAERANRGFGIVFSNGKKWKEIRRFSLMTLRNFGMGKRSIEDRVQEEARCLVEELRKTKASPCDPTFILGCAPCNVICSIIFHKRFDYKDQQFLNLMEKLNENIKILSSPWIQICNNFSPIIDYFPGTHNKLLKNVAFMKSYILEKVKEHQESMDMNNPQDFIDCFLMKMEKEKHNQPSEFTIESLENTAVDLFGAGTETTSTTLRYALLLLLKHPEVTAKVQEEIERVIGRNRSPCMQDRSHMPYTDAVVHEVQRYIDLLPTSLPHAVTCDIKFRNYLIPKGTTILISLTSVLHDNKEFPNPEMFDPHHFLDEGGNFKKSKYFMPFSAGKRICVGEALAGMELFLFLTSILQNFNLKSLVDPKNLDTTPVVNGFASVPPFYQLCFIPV
CYP1A2, sequence (P05177 whole entry): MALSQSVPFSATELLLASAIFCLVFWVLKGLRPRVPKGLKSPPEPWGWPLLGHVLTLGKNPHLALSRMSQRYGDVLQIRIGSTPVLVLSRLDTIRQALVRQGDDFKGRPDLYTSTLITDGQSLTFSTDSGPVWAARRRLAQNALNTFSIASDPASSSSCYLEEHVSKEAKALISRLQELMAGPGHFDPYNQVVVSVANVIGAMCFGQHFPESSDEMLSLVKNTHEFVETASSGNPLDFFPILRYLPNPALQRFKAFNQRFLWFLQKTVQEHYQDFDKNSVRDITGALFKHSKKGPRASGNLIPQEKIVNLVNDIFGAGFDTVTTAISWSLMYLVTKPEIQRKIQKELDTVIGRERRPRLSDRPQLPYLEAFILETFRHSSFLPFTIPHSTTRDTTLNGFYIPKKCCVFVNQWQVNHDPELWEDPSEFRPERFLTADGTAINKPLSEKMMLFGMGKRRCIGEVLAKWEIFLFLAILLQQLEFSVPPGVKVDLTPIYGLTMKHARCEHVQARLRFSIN
CYP2D6, sequence (P10635 whole entry): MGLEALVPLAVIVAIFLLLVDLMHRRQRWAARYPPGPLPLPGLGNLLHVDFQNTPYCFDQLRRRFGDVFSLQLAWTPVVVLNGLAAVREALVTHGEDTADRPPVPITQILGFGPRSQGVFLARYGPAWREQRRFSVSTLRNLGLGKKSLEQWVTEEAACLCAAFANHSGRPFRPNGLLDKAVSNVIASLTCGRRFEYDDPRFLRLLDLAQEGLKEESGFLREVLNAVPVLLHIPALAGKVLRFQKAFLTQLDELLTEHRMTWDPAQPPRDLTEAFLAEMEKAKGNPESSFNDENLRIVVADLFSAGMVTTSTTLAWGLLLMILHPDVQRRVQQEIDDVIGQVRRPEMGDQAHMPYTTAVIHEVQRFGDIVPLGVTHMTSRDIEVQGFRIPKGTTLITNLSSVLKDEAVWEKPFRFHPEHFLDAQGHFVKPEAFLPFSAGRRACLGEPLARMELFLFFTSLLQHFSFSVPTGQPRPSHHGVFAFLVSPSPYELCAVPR
hERG (KCNH2), sequence (Q12809 whole entry): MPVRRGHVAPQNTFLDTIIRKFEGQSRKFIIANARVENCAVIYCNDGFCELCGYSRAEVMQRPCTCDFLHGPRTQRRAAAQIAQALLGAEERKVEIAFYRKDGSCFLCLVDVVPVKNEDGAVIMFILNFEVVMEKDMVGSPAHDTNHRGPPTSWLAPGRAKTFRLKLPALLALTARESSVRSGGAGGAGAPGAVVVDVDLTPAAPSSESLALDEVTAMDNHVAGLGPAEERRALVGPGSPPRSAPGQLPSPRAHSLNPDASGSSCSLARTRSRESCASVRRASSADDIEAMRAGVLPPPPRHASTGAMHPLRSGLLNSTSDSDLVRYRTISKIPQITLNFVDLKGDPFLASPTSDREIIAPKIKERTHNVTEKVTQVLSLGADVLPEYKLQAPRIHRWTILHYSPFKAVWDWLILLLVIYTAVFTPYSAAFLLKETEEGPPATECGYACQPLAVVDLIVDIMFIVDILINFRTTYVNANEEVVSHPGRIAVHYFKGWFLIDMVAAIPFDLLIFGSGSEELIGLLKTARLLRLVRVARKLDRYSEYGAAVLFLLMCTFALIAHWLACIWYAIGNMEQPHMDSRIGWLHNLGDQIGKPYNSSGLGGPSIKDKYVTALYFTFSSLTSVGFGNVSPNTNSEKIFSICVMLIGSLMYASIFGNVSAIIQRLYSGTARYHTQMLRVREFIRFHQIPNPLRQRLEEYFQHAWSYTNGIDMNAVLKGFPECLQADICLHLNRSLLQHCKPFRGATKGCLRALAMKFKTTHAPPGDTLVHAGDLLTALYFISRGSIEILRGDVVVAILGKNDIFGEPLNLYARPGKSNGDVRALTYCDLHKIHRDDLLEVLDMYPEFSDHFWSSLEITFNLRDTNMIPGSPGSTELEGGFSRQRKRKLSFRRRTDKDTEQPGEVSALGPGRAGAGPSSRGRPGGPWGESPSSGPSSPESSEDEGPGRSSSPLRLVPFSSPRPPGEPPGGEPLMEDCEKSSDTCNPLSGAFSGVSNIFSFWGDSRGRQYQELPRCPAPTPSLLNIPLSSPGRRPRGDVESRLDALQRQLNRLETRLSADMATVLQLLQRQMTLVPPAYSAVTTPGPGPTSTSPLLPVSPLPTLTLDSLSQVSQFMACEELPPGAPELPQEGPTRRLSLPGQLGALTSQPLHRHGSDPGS

Q: For `CSc1nc(-c2ccc(F)cc2)c(-c2ccnc(NC(=O)C3CC3)c2)[nH]1`, which Drug metabolism [1] is on record?
A: Metabolite_Detected

Q: What about the IC50 [2] of the same compound?
A: 174 nM

Q: And the inhibition at 10 µM (CYP2D6)?
A: 14.6%

Q: And the inhibition at 10 µM (CYP1A2)?
A: 88.4%

Q: And the inhibition at 10 µM (CYP3A4)?
A: 75.6%

Q: What about the inhibition at 4 h, 10 µM (hERG (KCNH2)) of the same compound?
A: 30.1%

Q: What about the IC50 (Blood) of the same compound?
A: 541 nM

Q: And the t1/2 [3]?
A: 3.17 h

Q: What about the remaining at 2 h [4] of the same compound?
A: 65.9%

Q: What about the remaining at 4 h [5] of the same compound?
A: 44%

Q: And the IC50 [6]?
A: 24 nM

Q: And the IC50 [7]?
A: 300 nM

Q: What about the inhibition at 10 µM (CYP2C9) of the same compound?
A: 77.7%

Q: What about the remaining at 20 min [8] of the same compound?
A: 97.9%

Q: And the IC50 [9]?
A: 423 nM

Q: What about the IC50 [10] of the same compound?
A: 18.5 to 40 nM

Q: What about the remaining at 1 h [11] of the same compound?
A: 81.8%

Q: And the remaining at 10 min [12]?
A: 98.8%

Q: And the remaining at 0.5 h [13]?
A: 89.6%

Q: And the solubility at 1 h [14]?
A: 51 µg/mL (≈ 138 µM)

Q: What about the remaining at 3 h [15] of the same compound?
A: 52.1%

Q: And the Ratio [16]?
A: 0.5

Q: And the “inhibition (INH)” value (Cytochrome P450 2C19)?
A: 56.1%
